The values that follow come from article PMC6267549 (Clinical Pharmacokinetics, 2018).

Series [1] in a line: SNAC plasma pharmacokinetics after ten once-daily doses of oral semaglutide. The class given is in vivo, human. The conditions noted are these: for tmax,Day10: median (minimum, maximum). In outline:
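Oral tablets (300 mg SNAC) given once daily, 5 mg semaglutide days 1–5 then 10 mg days 6–10, with 120 mL water after >6 h fast and no intake for 30 min after. K3EDTA plasma sampled, including extra points within 24 h after last dose, stored at -20 °C. SNAC measured by LC-MS/MS after in-line solid-phase preparation against an analogue IS (5.00-2000 ng/mL, fivefold dilution above). AUC24 by linear trapezoid; Cmax and tmax observed.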

A short description of series [2]: Semaglutide and SNAC urine bioanalysis / renal clearance. The conditions noted are these: for CLR: based on 0–36 h after the tenth dosing, geometric mean (CV). Type of series: in vivo, human. The procedure, abridged: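 Urine collected pre-dose day 1 and fractionated over set intervals on days 10–11 after the tenth dose, then stored at -20 °C. 1% Triton X-100 added, 1 part per 9 parts urine. Semaglutide and SNAC quantified by the plasma LC-MS/MS methods with ranges corrected by 1.111. Renal clearance derived over 0–36 h after the tenth dose.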

Series [3] in a line: Effect of haemodialysis on semaglutide and SNAC exposure in subjects with ESRD. The class given is in vivo, human. In outline: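 ESRD subjects on haemodialysis three times weekly, started right after dosing (blood flow 500-600 mL/min, ultrafiltration 0-23 mL/min, low- or high-flux membranes). Semaglutide: observed AUC 144–148 h during day-16 dialysis divided by predicted AUC, with λz taken from inter-dialysis plasma levels at 76, 96, 120 and 144 h. SNAC: AUC4 on dialysis day 9 vs non-dialysis day 10, compared by log-scale linear model (dialysis, subject fixed).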

The format of series [4] is in vivo, human. The conditions noted are these: once-daily oral semaglutide, not characterised in the trial. The procedure, abridged:
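Ten once-daily oral doses given, 5 mg for 5 days then 10 mg for 5 days, fasted. Plasma sampled pre-dose and to 504 h after the last dose, K3EDTA, stored at -20 °C. Semaglutide measured by LC-MS/MS after protein precipitation (0.729-60.8 nmol/L, 1/concentration² weighting). t½ = ln(2)/λz, with λz from log-linear regression on the terminal phase.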

For series [5] the following is noted: subcutaneous administration; humans; cited from earlier work.
For series [6] the following is noted: subcutaneous administration; rats; cited from earlier work.
The conditions of series [7]: subcutaneous administration; monkeys; cited from earlier work.
Where [8] appears, read: mild renal impairment vs normal renal function.
Where [9] appears, read: moderate renal impairment vs normal renal function.
Setting [10] is: severe renal impairment vs normal renal function.

Entries after “also recorded” stand apart in the source; their conditions may differ. Where two headings read alike, the source gives them in different places.

With `O=C([O-])CCCCCCCNC(=O)c1ccccc1O.[Na+]` [SNAC, sodium N-(8-[2-hydroxybenzoyl]amino) caprylate], the “AUC24,Day10” value in series [1] (ESRD (n = 11), after tenth dose, geometric mean (CV)) is on record as 1471.4 (27.0) nmol·h/L; in series [1] (mild renal impairment (n = 12), after tenth dose, geometric mean (CV)), 1311.6 (31.5) nmol·h/L; in series [1] (moderate renal impairment (n = 12), after tenth dose, geometric mean (CV)), 1335.9 (34.6) nmol·h/L; in series [1] (normal renal function (n = 24), after tenth dose, geometric mean (CV)) it was 1028.8 (29.2) nmol·h/L; in series [1] (severe renal impairment (n = 12), after tenth dose, geometric mean (CV)) it was 1522.8 (31.8) nmol·h/L. Further, the “tmax,Day10” value was 0.83 (0.17, 5.00) h in series [1] (ESRD (n = 11), after tenth dose); 0.58 (0.33, 2.50) h in series [1] (mild renal impairment (n = 12), after tenth dose); 0.67 (0.33, 6.00) h in series [1] (moderate renal impairment (n = 12), after tenth dose); 0.75 (0.33, 3.00) h in series [1] (normal renal function (n = 24), after tenth dose); 0.67 (0.17, 1.00) h in series [1] (severe renal impairment (n = 12), after tenth dose). Moreover, the “estimated ratio Cmax,Day10” value is reported as 0.79 in series [1] (ESRD vs normal renal function), 0.94 in series [1] (setting [8]), 0.70 in series [1] (setting [9]) and 1.06 in series [1] (setting [10]). Further, the “estimated ratio of the AUC24,Day10” value in series [1] (ESRD vs normal renal function) is 1.32; in series [1] (setting [8]), 1.19; in series [1] (setting [9]), 1.30; in series [1] (setting [10]), 1.49. The Cmax in series [1] (read-out: Cmax,Day10, ESRD (n = 11), after tenth dose, geometric mean (CV)) amounted to 936 nM. Moreover, the CLR in series [2] (ESRD (n = 11)) is listed as 0.01 (508.51) L/h; in series [2] (mild renal impairment (n = 12)), 0.08 (87.88) L/h; in series [2] (moderate renal impairment (n = 12)) it was 0.09 (92.63) L/h; in series [2] (normal renal function (n = 24)), 0.06 (104.33) L/h; in series [2] (severe renal impairment (n = 12)), 0.04 (98.22) L/h. In addition, in series [3] (haemodialysis vs no haemodialysis), the “estimated ratio of AUC4 on day 9 during haemodialysis to AUC4 on day 10” value is given as 0.95.

In the case of `CC[C@H](C)[C@H](NC(=O)[C@H](Cc1ccccc1)NC(=O)[C@H](CCC(=O)O)NC(=O)[C@H](CCCCNC(=O)COCCOCCNC(=O)COCCOCCNC(=O)CC[C@H](NC(=O)CCCCCCCCCCCCCCCCC(=O)O)C(=O)O)NC(=O)[C@H](C)NC(=O)[C@H](C)NC(=O)[C@H](CCC(N)=O)NC(=O)CNC(=O)[C@H](CCC(=O)O)NC(=O)[C@H](CC(C)C)NC(=O)[C@H](Cc1ccc(O)cc1)NC(=O)[C@H](CO)NC(=O)[C@H](CO)NC(=O)[C@@H](NC(=O)[C@H](CC(=O)O)NC(=O)[C@H](CO)NC(=O)[C@@H](NC(=O)[C@H](Cc1ccccc1)NC(=O)[C@@H](NC(=O)CNC(=O)[C@H](CCC(=O)O)NC(=O)C(C)(C)NC(=O)[C@@H](N)Cc1cnc[nH]1)[C@@H](C)O)[C@@H](C)O)C(C)C)C(=O)N[C@@H](C)C(=O)N[C@@H](Cc1c[nH]c2ccccc12)C(=O)N[C@@H](CC(C)C)C(=O)N[C@H](C(=O)N[C@@H](CCCNC(=N)N)C(=O)NCC(=O)N[C@@H](CCCNC(=N)N)C(=O)NCC(=O)O)C(C)C` [semaglutide], the “time to reach steady state (predicted)” value in series [4] is recorded as 4–5 weeks. For the same molecule, the detection in urine result in series [2] (urine samples days 10–11, except one subject in the ESRD group) is recorded as “not detected in urine; also recorded: not generally detected”. Moreover, the “AUC144–148 h,dial/AUC144–148 h,pred (estimated ratio)” value in series [3] (observed during haemodialysis (day 16) over predicted) is reported as 0.97. Moreover, the “intact semaglutide in urine, of the administered dose” value is 3.1% in series [5] and “less than 1%” in series [6]. Further, the “intact semaglutide in urine” value in series [7] was “not detected”.
